Activity calls are given as the source filed them. The calls are words filed in the database; no cut-off is given here.
Key:
Format in all cases: functional
Staphylococcus aureus = experiment: Antibacterial activity against Staphylococcus aureus NCTC 6571 at 4 mg/ml by hole plate assay
Procedure, shortened: (§1)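 Hole-plate bioassay with samples at 4 mg/ml in 7:3 DMSO/H₂O, loaded into wells of bioassay plates and incubated overnight at 37 °C. The read-out was inhibition zone diameter in mm (±1 mm).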

Escherichia coli [1] = experiment: Antibacterial activity against Escherichia coli X580 at 4 mg/ml by hole plate assay; conditions: for zone of inhibition at 4000 µg/mL: read-out: DIZ; procedure, shortened: as §1
Escherichia coli [2] = experiment: Antibacterial activity against Escherichia coli X580 assessed as zone of diameter per molar relative to cephalosporin
Procedure, shortened: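 Hole-plate agar diffusion: test solutions were loaded into wells of bioassay plates and incubated overnight at 37 °C. Inhibition zone diameters were measured, and relative potency was expressed as zone diameter per M of analyte against standards prepared with cephalosporin C.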

Row | Structure (SMILES) | diameter of the inhibition zone (DIZ) (Staphylococcus aureus) | zone of inhibition at 4000 µg/mL (Escherichia coli [1]) | zone of inhibition at 4000 µg/mL (Staphylococcus aureus; read-out: DIZ) | diameter of the inhibition zone (DIZ) (Escherichia coli [1]) | Activity (Escherichia coli [2])
1 | CCCCCCCC(O)C(C)(C)C(=O)NCc1cn(CCCCC#C[C@]2(O)C(C)(C)C(=O)N3[C@@H](C(C)(C)C)OC[C@@]32C(=O)OC)nn1 (stereo partly drawn) | inactive | 14 mm | – | – | –
2 | COC(=O)[C@]12CO[C@H](C(C)(C)C)N1C(=O)C(C)(C)[C@@]2(O)C#Cc1ccccc1 | – | – | 13 mm | inactive | –
3 | COC(=O)[C@]1(CO)NC(=O)C(C)(C)[C@@]1(O)C#CCCCCn1cc(CNC(=O)C(C)(C)C(O)CCCCc2ccccc2)nn1 (stereo partly drawn) | inactive | 14 mm | – | – | –
4 | COC(=O)[C@]12CO[C@H](C(C)(C)C)N1C(=O)C(C)(C)[C@@]2(O)CCCCCc1cc(CNC(=O)C(C)(C)C(O)c2ccccc2)on1 (stereo partly drawn) | inactive | – | – | inactive | –
5 | CCCCCCCCC#C[C@]1(O)C(C)(C)C(=O)N[C@@]1(CO)C(=O)OC | inactive | – | – | inactive | –
6 | COC(=O)[C@]12CO[C@H](C(C)(C)C)N1C(=O)C(C)(C)[C@@]2(O)C#CCCCCBr | inactive | 14 mm | – | – | 0.05%
7 | COC(=O)[C@]12CO[C@H](C(C)(C)C)N1C(=O)C(C)(C)[C@@]2(O)CCCCCCO | inactive | – | – | inactive | –
8 | COC(=O)[C@]12CO[C@H](C(C)(C)C)N1C(=O)C(C)(C)[C@@]2(O)CCCCCc1cc(CNC(=O)C(C)(C)C(O)CCCCc2ccccc2)on1 (stereo partly drawn) | inactive | 15 mm | – | – | –
9 | CCCCCCCCC#C[C@]1(O)C(C)(C)C(=O)N2[C@@H](C(C)(C)C)OC[C@@]21C(=O)OC | inactive | – | – | inactive | –
10 | CCCCCCCC(O)C(C)(C)C(=O)NCc1cn(CCCCC#C[C@]2(O)C(C)(C)C(=O)N[C@@]2(CO)C(=O)OC)nn1 (stereo partly drawn) | inactive | – | – | inactive | –
11 | CC1(C)C(=O)N[C@@](CO)(C(=O)O)[C@]1(O)C#Cc1ccccc1 | inactive | – | – | inactive | –
12 | COC(=O)[C@]1(CO)NC(=O)C(C)(C)[C@@]1(O)C#CCNC(=O)C(C)(C)C(O)c1ccccc1 (stereo partly drawn) | inactive | – | – | inactive | –
13 | COC(=O)[C@]12CO[C@H](C(C)(C)C)N1C(=O)C(C)(C)[C@@]2(O)C#CCCCCn1cc(CNC(=O)C(C)(C)C(O)CCCCc2ccccc2)nn1 (stereo partly drawn) | inactive | 13 mm | – | – | –
14 | COC(=O)[C@]12CO[C@H](C(C)(C)C)N1C(=O)C(C)(C)[C@@]2(O)C#CCCCCn1cc(CNC(=O)C(C)(C)C(O)c2ccccc2)nn1 (stereo partly drawn) | inactive | 14 mm | – | – | –
15 | COC(=O)[C@]12CO[C@H](C(C)(C)C)N1C(=O)C(C)(C)[C@@]2(O)C#CCCCCO | inactive | – | – | inactive | –
16 | COC(=O)[C@]1(CO)NC(=O)C(C)(C)[C@@]1(O)CCCCCc1cc(CNC(=O)C(C)(C)C(O)c2ccccc2)on1 (stereo partly drawn) | inactive | 13 mm | – | – | –
17 | CCCCCCCC(O)C(C)(C)C(=O)NCc1cc(CCCCC[C@]2(O)C(C)(C)C(=O)N3[C@@H](C(C)(C)C)OC[C@@]32C(=O)OC)no1 (stereo partly drawn) | inactive | – | – | inactive | –
18 | COC(=O)[C@]1(CO)NC(=O)C(C)(C)[C@@]1(O)C#CCCCCn1cc(CNC(=O)C(C)(C)C(O)c2ccccc2)nn1 (stereo partly drawn) | inactive | 15 mm | – | – | –
19 | COC(=O)[C@]12CO[C@H](C(C)(C)C)N1C(=O)C(C)(C)[C@@]2(O)C#CCNC(=O)C(C)(C)C(O)c1ccccc1 (stereo partly drawn) | inactive | 17 mm | – | – | 0.1%
20 | CCCCCCCC(O)C(C)(C)C(=O)NCc1cc(CCCCC[C@]2(O)C(C)(C)C(=O)N[C@@]2(CO)C(=O)OC)no1 (stereo partly drawn) | inactive | 17 mm | – | – | 0.2%
21 | COC(=O)[C@]1(CO)NC(=O)C(C)(C)[C@@]1(O)C#Cc1ccccc1 | inactive | – | – | inactive | –
22 | COC(=O)[C@]1(CO)NC(=O)C(C)(C)[C@@]1(O)CCCCCc1cc(CNC(=O)C(C)(C)C(O)CCCCc2ccccc2)on1 (stereo partly drawn) | inactive | 14 mm | – | – | 0.1%

Reference: ChEMBL document CHEMBL1156951, “Oxazolomycins: natural product lead structures for novel antibacterials by click fragment conjugation” (2010)
